Measured values published in ChEMBL document CHEMBL3108674, “6-Alkoxy-5-aryl-3-pyridinecarboxamides, a new series of bioavailable cannabinoid receptor type 1 (CB1) antagonists including peripherally selective compounds” (J Med Chem, 2013).
Active and inactive are the calls of the source. No cut-off for these calls is given here.

Columns and labels:
[1] = Volume of distribution at steady state in iv dosed rat; assay type: ADME, organism-based; conditions: in vivo, read-out: Vdss
Rattus norvegicus [2] = assay: Maximum unbound fraction in rat at 10 mg/kg, po; assay type: ADME, organism-based; design: dose 10 mg/kg, route oral; conditions: in vivo
Outline: (§1)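 Single-dose oral PK in rats at 10 mg/kg, measuring peak plasma concentration. The maximum unbound level was given alongside rat plasma protein binding (%).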

Rattus norvegicus [3] = assay: Increase of insulin sensitivity in high fat diet-fed Sprague-Dawley rat assessed as decrease in insulin AUC at 10 mg/kg, po qd administered for 24 days followed by glucose challenge by oral glucose tolerance test; assay type: functional, organism-based; design: dose 10 mg/kg
Plasma [4] = assay: Maximum unbound fraction in rat plasma at 10 mg/kg, po; assay type: ADME, organism-based; design: dose 10 mg/kg, route oral; conditions: in vivo; outline: as §1
[5] = Tmax in rat plasma at 10 mg/kg, po; assay type: ADME, organism-based; design: dose 10 mg/kg, route oral
Outline: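 Single oral dose of 10 mg/kg in rats. Plasma concentrations followed over time, and time to peak plasma level (h) read from the profile.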

[6] = Clearance in iv dosed rat; assay type: ADME, organism-based; conditions: in vivo
[7] = Plasma protein binding in rat; assay type: ADME, cell-free; conditions: read-out: PPB (converted)
[8] = Oral bioavailability in rat; assay type: ADME, organism-based; conditions: in vivo
Outline: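 Bioavailability from rat single-dose PK, comparing oral dosing (10, 7.9 or 9 mg/kg, depending on compound) with intravenous dosing.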

[9] = Tmax in po dosed rat plasma; assay type: ADME, organism-based
Outline: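 Single-dose rat PK study: compound given orally at 7.9 or 9 mg/kg, depending on compound. Plasma exposure followed over time, and Tmax (h) taken from the plasma concentration–time profile.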

[10] = Cmax in rat plasma at 10 mg/kg, po; assay type: ADME, organism-based; design: dose 10 mg/kg, route oral; outline: as §1
[11] = Ratio of drug level in brain to plasma in rat; assay type: ADME; conditions: brain and plasma, read-out: BPR
Cannabinoid receptor 2 = Cannabinoid receptor 2 (Homo sapiens, UniProt P34972); assay: Displacement of [3H]CP55940 from human CB2 receptor expressed in CHOK1 cells after 1 hr by liquid scintillation counting analysis; assay type: cell-based, CHO-K1
Outline: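 Membranes from butyrate-treated (5 mM, 24 h) CHO-K1 cells stably expressing human CB2, incubated with 0.3 nM [3H]CP55940 and increasing ligand concentrations, 60 min, 30 °C, pH 7.4 Tris buffer with 0.1% fatty acid-free BSA and 1% DMSO; nonspecific binding with 10 μM CP55940; filtration, scintillation counting; tested in triplicate.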

Cannabinoid receptor 1 [12] = biological target: T1, Cannabinoid receptor 1 (Homo sapiens, UniProt P21554); assay: Antagonist activity at human CB1 receptor overexpressed in HEK cells assessed as [35S]GTPgamma binding after 1 hr by liquid scintillation counting analysis; assay type: functional, cell-based, HEK293
Rattus norvegicus [13] = assay: Reduction of leptin level in high fat diet-fed Sprague-Dawley rat plasma at 30 mg/kg, po qd after 24 days by ELISA; assay type: functional, organism-based; design: dose 30 mg/kg
Outline: (§2)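 Diet-induced obese Sprague-Dawley rats (high responders), single-housed, groups of n = 9 matched for body weight and MRS body fat; drug given as food admix for 24 days alongside pair-fed groups; body weight and food intake measured daily; body fat by MRS; plasma leptin by ELISA; mean ± SEM, ANOVA with Dunnett's test versus vehicle.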

[14] = Ratio of drug level in Sprague-Dawley rat brain to plasma at 30 mg/kg, po qd after 10 days by LC-MS/MS analysis; assay type: ADME, organism-based; design: dose 30 mg/kg, route oral; conditions: brain and plasma, read-out: BPR
Rattus norvegicus [15] = organism: Rattus norvegicus; assay: Reduction in body weight gain in high fat diet-fed Sprague-Dawley rat at […]; assay type: functional, organism-based
[16] = Cmax in Sprague-Dawley rat plasma at 30 mg/kg, po qd after 10 days by LC-MS/MS analysis; assay type: ADME, organism-based; design: dose 30 mg/kg, route oral
Outline: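 Male Sprague-Dawley rats (n = 3 per compound) given 30 mg/kg/day as feed admix for 10 days; jugular vein catheter implanted 4 days before sampling; on day 10 switched to drug-free high fat chow, then serial K3EDTA blood samples over 24 h; plasma drug levels by LC-MS.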

[17] = Drug uptake in Sprague-Dawley rat brain at 30 mg/kg, po qd after 10 days by LC-MS/MS analysis; assay type: ADME, organism-based; design: dose 30 mg/kg, route oral; conditions: read-out: Drug uptake
[18] = Clearance in rat at 1 mg/kg, iv; assay type: ADME, organism-based; design: dose 1 mg/kg, route intravenous; conditions: in vivo
[19] = Oral bioavailability in rat at 7.9 mg/kg; assay type: ADME, organism-based; conditions: in vivo
Rattus norvegicus [20] = assay: Maximum unbound fraction in rat at 7.9 mg/kg, po; assay type: ADME, organism-based; design: dose 7.9 mg/kg, route oral; conditions: in vivo
Liver microsome = assay: Clearance in rat liver microsomes at 2 uM by LC-MS/MS analysis; assay type: ADME
Outline: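 Rat liver microsomes at 0.5 mg/mL were incubated with 2 μM compound (final) and an NADPH-regenerating system. Aliquots were taken at 1, 3, 6, 9, 15, 25, 35 and 45 min and quenched in acetonitrile containing internal standard. Depletion was measured by LC-MS/MS. Clmic = −slope × 1000 / protein concentration (mg/mL), not corrected for microsomal protein binding.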

Rattus norvegicus [21] = assay: Increase of insulin sensitivity in high fat diet-fed Sprague-Dawley rat assessed as decrease in insulin AUC at 30 mg/kg, po qd administered for 24 days followed by glucose challenge by oral glucose tolerance test; assay type: functional, organism-based; design: dose 30 mg/kg
[22] = Cmax in rat plasma at 7.9 mg/kg, po; assay type: ADME, organism-based; design: dose 7.9 mg/kg, route oral
Rattus norvegicus [23] = assay: Reduction in body fat content in high fat diet-fed Sprague-Dawley rat at 30 mg/kg, po qd after 24 days; assay type: functional, organism-based; design: dose 30 mg/kg; outline: as §2
Plasma [24] = assay: Maximum unbound fraction in rat plasma at 7.9 mg/kg, po; assay type: ADME, organism-based; design: dose 7.9 mg/kg, route oral; conditions: in vivo
[25] = Volume of distribution at steady state in rat at 1 mg/kg, iv; assay type: ADME, organism-based; design: dose 1 mg/kg, route intravenous; conditions: in vivo, read-out: Vdss
[26] = Tmax in rat plasma at 7.9 mg/kg, po; assay type: ADME, organism-based; design: dose 7.9 mg/kg, route oral
Hepatocyte = assay: Intrinsic clearance in rat hepatocytes at 10 uM by LC-MS/MS analysis; assay type: ADME, cell-based
Rattus norvegicus [27] = assay: Maximum unbound fraction in rat at 9 mg/kg, po; assay type: ADME, organism-based; design: dose 9 mg/kg, route oral; conditions: in vivo
[28] = Cmax in rat plasma at 9 mg/kg, po; assay type: ADME, organism-based; design: dose 9 mg/kg, route oral
[29] = Tmax in rat plasma at 9 mg/kg, po; assay type: ADME, organism-based; design: dose 9 mg/kg, route oral
[30] = Oral bioavailability in rat at 9 mg/kg; assay type: ADME, organism-based; conditions: in vivo
Plasma [31] = assay: Maximum unbound fraction in rat plasma at 9 mg/kg, po; assay type: ADME, organism-based; design: dose 9 mg/kg, route oral; conditions: in vivo
Substance-K receptor = biological target: T2, Substance-K receptor (Homo sapiens, UniProt P21452); assay: Antagonist activity at human NK2 receptor
T2 sequence (P21452 whole entry): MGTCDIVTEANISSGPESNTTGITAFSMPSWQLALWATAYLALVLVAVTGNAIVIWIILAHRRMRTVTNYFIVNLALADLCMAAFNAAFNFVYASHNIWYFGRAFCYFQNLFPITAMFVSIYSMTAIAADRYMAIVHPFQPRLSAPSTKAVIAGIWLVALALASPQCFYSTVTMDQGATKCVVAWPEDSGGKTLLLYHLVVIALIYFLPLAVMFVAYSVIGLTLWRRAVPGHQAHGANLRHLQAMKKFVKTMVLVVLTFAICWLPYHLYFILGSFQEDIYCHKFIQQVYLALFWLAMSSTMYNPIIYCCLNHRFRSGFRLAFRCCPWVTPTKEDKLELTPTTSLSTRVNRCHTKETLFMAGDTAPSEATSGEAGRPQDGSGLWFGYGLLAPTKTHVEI

[32] = Clearance in rat at 3.3 mg/kg, iv; assay type: ADME, organism-based; design: dose 3.3 mg/kg, route intravenous; conditions: in vivo
[33] = Volume of distribution at steady state in rat at 3.3 mg/kg, iv; assay type: ADME, organism-based; design: dose 3.3 mg/kg, route intravenous; conditions: in vivo, read-out: Vdss
Cannabinoid receptor 1 [34] = biological target: T1, Cannabinoid receptor 1; assay: Displacement of [3H]CP55940 from human CB1 receptor expressed in CHOK1 cells after 1 hr by liquid scintillation counting analysis; assay type: cell-based, CHO-K1

T1 sequence (P21554 whole entry): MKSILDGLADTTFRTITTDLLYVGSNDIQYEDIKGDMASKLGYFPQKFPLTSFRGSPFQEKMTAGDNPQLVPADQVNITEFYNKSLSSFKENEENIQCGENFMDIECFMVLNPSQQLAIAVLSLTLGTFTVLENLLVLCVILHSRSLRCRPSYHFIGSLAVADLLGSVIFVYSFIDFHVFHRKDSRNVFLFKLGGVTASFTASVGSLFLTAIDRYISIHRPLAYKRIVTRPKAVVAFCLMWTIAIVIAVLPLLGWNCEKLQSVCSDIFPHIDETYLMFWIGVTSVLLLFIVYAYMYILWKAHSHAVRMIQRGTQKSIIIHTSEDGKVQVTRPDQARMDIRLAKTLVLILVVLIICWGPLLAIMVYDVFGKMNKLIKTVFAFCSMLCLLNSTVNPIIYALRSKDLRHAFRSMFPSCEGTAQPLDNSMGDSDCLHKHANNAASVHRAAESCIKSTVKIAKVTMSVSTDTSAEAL
Sequence of Cannabinoid receptor 2 (P34972 whole entry): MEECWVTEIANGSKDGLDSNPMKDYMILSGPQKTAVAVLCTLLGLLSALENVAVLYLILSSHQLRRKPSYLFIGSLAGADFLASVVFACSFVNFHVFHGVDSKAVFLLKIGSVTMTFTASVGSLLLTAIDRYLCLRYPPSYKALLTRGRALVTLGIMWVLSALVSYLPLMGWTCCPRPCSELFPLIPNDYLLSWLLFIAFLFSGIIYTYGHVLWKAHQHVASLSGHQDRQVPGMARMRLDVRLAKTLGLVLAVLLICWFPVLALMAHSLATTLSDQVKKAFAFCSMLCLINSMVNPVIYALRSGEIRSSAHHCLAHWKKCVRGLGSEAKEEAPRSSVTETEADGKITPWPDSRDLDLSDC

With `Cc1c(C(=O)NN2CCCCC2)nn(-c2ccc(Cl)cc2Cl)c1-c1ccc(Cl)cc1` [RIMONABANT] the Vd [1] was 11.5 L/kg, the fCmax (Rattus norvegicus [2]) was 1.8 nM and the Activity (Rattus norvegicus [3]) was “Active”. For the same compound, the “Cp(f)max” value (Plasma [4]) was 0.83 ng/mL, the Tmax [5] was 1.5 h and the clearance [6] was 17 mL/min/kg. The fraction unbound [7] was 0.003, the bioavailability [8] was 12% and the Tmax [9] was 1 h. It also gave a Cmax [10] of 244 ng/mL and a Kp [11] of 3.
With `O=C(N[C@@H]1CCCC[C@H]1O)c1cnc(OCC2CC2)c(-c2ccc(Cl)cc2)c1` the Ki (Cannabinoid receptor 2) was over 7000 nM, the EC50 (Cannabinoid receptor 1 [12]) was 3.9 nM and the Activity (Rattus norvegicus [13]) was “Active”. For the same compound, the Kp at 240 h [14] was 1.3, the Activity (Rattus norvegicus [15]) was “Active” and the Cmax [16] was 1020 ng/mL. For the same compound, the concentration at 240 h [17] was 1400 ng/g, the clearance [18] was 7.4 mL/min/kg and the bioavailability [19] was 23%. The fCmax (Rattus norvegicus [20]) was under 28 nM, the CLH (Liver microsome) was 64 µL/min/mg and the fraction unbound [7] was under 0.016. The Activity (Rattus norvegicus [21]) was “Active”, the Cmax [22] was 729 ng/mL and the Activity (Rattus norvegicus [23]) was “Active”. For the same compound, the “Cp(f)max” value (Plasma [24]) was under 11 ng/mL, the Vd [25] was 1.8 L/kg and the Kp [11] was 0.7. For the same compound, the Tmax [26] was 1.9 h and the CLH (Hepatocyte) was 3.3 µL/min.
`COCCOc1ncc(C(=O)N[C@@H]2CCCC[C@H]2O)cc1-c1ccc(Cl)cc1` gave a fCmax (Rattus norvegicus [27]) of 156 nM, a Ki (Cannabinoid receptor 2) of over 10000 nM and an EC50 (Cannabinoid receptor 1 [12]) of 11.6 nM. The Activity (Rattus norvegicus [13]) was “inactive”, the Cmax [28] was 1620 ng/mL and the Kp at 240 h [14] was 0.13. The Activity (Rattus norvegicus [15]) was “inactive”, the Cmax [16] was 1000 ng/mL and the concentration at 240 h [17] was 130 ng/g. It also gave a CLH (Liver microsome) of 98 µL/min/mg, a Tmax [29] of 0.5 h and a bioavailability [30] of 84%. The fraction unbound [7] was 0.039, the “Cp(f)max” value (Plasma [31]) was 63 ng/mL and the Activity (Rattus norvegicus [23]) was “inactive”. For the same compound, the IC50 (Substance-K receptor) was 46000 nM, the clearance [32] was 18.6 mL/min/kg and the Kp [11] was 0.1. The Vd [33] was 0.7 L/kg and the Ki (Cannabinoid receptor 1 [34]) was 5.1 nM.
